Legend:
[1] = biological target: ATP-dependent translocase ABCB1 (Homo sapiens, UniProt P08183); test: Binding affinity to MDR1 expressed in MDCK2 cells assessed as absorptive quotient at 3 uM in absence of 2 uM by mass spectroscopy; type: ADME, cell-based; details: dog, mdck-ii
How it was run: (§1)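 Monolayers preincubated about 30 min with or without 2 μM elacridar, then given compound at 3 μM final (apical). After 60 min shaking, both chambers were sampled for MS. Integrity checked by Lucifer Yellow and TEER. Triplicate. Papp(A-B) and AQ calculated.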

Trypanosoma brucei [2] = test: Binding affinity to Trypanosoma brucei MetRS at 100 uM by thermal shift assay
How it was run: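 Thermal shift (ΔTm) read-out with T. brucei MetRS at 0.4 mg/ml and 5% DMSO; otherwise per an earlier protocol. The test agent was at the single concentration in the curator's line. Repeated three times independently.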

[3] = Inhibition of Trypanosoma brucei MetRS aminoacylation activity assessed as reduction in [3H]methionine incorporation into Escherichia coli tRNA pre-incubated for 15 mins before tRNA addition and measured after 120 mins by scintillation counting
How it was run: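 Recombinant enzyme at 10 nM, preincubated 15 min with 12-point two-fold inhibitor dilutions in 25 mM HEPES pH 7.9, 10 mM MgCl2, 50 mM KCl, spermine, BSA, DTT, 1% DMSO and pyrophosphatase. Reaction started with 400 μg/mL E. coli tRNA, 0.1 mM ATP and 250 nM [3H]methionine, run 120 min at room temperature. TCA-precipitated and filtered for scintillation counting. Quadruplicate, with IC50 by sigmoidal fit.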

[4] = Selectivity ratio of IC50 for human MetRS to IC50 for Trypanosoma brucei MetRS
How it was run: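 Ratio of the human mitochondrial MetRS IC50 to the T. brucei MetRS IC50, each from a [3H]methionine aminoacylation assay.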

[5] = system: Trypanosoma brucei brucei; test: Growth inhibition of Trypanosoma brucei brucei 427 blood stream forms after 48 hrs by alamar blue assay; type: functional, organism-based; details: Trypanosoma brucei, 427, 48 h
How it was run: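 Strain 427 bloodstream forms cultured in HMI-9 with 10% FBS at 37°C, 5% CO2. Triplicate wells seeded at 5×10^4 trypomastigotes with serial compound dilutions from 20 mM DMSO stocks. AlamarBlue read-out at 48 h, with pentamidine as the positive control.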

[6] = Cytotoxicity against human CRL8155 cells incubated for 48 hrs by alamar blue assay; type: cell-based; details: CRL8155, 48 h
How it was run: (§2)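 […] cells in RPMI or HepG2 cells in DMEM/F-12, each with 10% serum, seeded at 5×10^3 per well. Exposed to serial compound dilutions for 48 h.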

[7] = Permeability across MDCK2-MDR1 cells expressing MDR1 at 3 uM in absence of 2 uM P-gp inhibitor Elacridal by mass spectroscopy; type: ADME, cell-based, Canis lupus familiaris; details: dog, mdck-ii
How it was run: as §1, with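 “MDR1-MDCKII cells seeded on Transwell inserts and assayed 3 days later at 37°C in HBSS with glucose and HEPES. Monolayers” for “Monolayers”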

[8] = Cmax in mouse at 50 mg/kg, po administered as single dose measured over 6 hrs by MS/MS method; type: ADME, organism-based; design: dose 50 mg/kg, route oral; details: in vivo
How it was run: (§3)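 Mice, three per group, given one oral dose of 50 mg/kg in 5% DMSO, 3% EtOH, 7% Tween 80 in saline. Tail-snip blood taken at 0.5, 1, 2, 3, 4 and 6 h. Plasma extracted with acetonitrile and quantified by LC-MS/MS.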

[9] = Tmax in mouse at 50 mg/kg, po administered as single dose measured over 6 hrs by MS/MS method; type: ADME, organism-based; design: dose 50 mg/kg, route oral; details: in vivo; how it was run: as §3
[10] = Half life in mouse at 50 mg/kg, po administered as single dose measured over 6 hrs by MS/MS method; type: ADME, organism-based; design: dose 50 mg/kg, route oral; details: in vivo; how it was run: as §3
[11] = AUC in mouse at 50 mg/kg, po administered as single dose measured over 6 hrs by MS/MS method; type: ADME, organism-based, Plasma; design: time < 6 hr, dose 50 mg/kg, route oral; details: plasma; how it was run: as §3
[12] = Selectivity index, ratio of EC50 for human CRL8155 cells to EC50 for Trypanosoma brucei brucei 427; type: toxicity; details: read-out: Ratio EC50
[13] = Selectivity index, ratio of EC50 for human HepG2 cells to EC50 for Trypanosoma brucei brucei 427; type: toxicity, cell-based; details: read-out: Ratio EC50
HepG2 = test: Cytotoxicity against human HepG2 cells incubated for 48 hrs by alamar blue assay; type: cell-based; details: HepG2, 48 h; how it was run: as §2
[14] = Drug level in Swiss Webster mouse brain at 5 mg/kg, ip after 60 mins by MS/MS method; type: ADME, organism-based; design: dose 5 mg/kg, route intraperitoneal; details: read-out: Drug uptake
How it was run: (§4)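 Female Swiss Webster mice, 6-8 weeks old, three per compound, given 5 mg/kg IP in 5% DMSO/3% EtOH/7% Tween 80 saline. Killed at 1 h. Plasma and homogenised brain extracted with acetonitrile containing an extraction standard, with spiked blank brains used for standardisation. Quantified by LC-MS/MS.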

[15] = Plasma concentration in Swiss Webster mouse at 5 mg/kg, ip after 60 mins by MS/MS method; type: ADME, organism-based; design: dose 5 mg/kg, route intraperitoneal; how it was run: as §4
Trypanosoma brucei [16] = test: Inhibition of protein synthesis in Trypanosoma brucei assessed as reduction in [3H]L-histidine incorporation into proteins incubated for 4 hrs by scintillation counting; type: functional, organism-based

Chain of ATP-dependent translocase ABCB1 (P08183 whole entry): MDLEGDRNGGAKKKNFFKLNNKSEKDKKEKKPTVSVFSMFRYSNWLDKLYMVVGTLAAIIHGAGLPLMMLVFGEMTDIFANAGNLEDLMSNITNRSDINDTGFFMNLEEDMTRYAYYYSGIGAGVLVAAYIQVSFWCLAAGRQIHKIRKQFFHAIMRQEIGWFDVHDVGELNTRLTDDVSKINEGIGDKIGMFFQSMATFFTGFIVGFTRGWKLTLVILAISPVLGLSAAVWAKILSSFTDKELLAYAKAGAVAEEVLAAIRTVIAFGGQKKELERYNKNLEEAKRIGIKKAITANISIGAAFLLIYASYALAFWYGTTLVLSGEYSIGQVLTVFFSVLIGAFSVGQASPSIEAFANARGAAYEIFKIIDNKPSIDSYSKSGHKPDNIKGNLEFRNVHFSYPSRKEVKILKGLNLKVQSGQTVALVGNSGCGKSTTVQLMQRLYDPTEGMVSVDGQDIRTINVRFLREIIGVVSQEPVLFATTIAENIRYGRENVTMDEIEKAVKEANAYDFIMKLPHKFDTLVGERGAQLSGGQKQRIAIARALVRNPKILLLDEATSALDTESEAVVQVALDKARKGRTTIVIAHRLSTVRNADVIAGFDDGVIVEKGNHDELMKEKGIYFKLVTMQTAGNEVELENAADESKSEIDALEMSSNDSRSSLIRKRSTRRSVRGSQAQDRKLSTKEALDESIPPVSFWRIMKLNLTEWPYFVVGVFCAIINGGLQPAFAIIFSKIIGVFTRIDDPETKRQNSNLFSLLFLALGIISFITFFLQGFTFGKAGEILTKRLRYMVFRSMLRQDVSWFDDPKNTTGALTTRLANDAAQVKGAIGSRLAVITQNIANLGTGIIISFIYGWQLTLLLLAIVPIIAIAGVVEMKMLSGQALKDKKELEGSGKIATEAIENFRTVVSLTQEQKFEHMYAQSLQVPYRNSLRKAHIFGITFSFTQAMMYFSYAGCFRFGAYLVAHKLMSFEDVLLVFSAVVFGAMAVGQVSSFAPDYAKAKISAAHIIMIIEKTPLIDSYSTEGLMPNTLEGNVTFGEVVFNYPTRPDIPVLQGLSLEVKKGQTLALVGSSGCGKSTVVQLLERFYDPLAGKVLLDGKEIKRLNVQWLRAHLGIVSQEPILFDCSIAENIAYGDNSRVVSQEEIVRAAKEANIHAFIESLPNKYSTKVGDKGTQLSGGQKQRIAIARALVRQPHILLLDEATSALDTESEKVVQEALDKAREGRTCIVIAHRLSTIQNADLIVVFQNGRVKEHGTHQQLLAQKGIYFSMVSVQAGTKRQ

Compound: CC(C)NCC(O)COc1cccc2ccccc12 (centres undefined) [PROPRANOLOL]
- AQ [1]: < 0.5

Compound: COc1ccccc1CNCCCNC(=O)Nc1ccccc1
- ΔTm (Trypanosoma brucei [2]): 1.1 °C

Compound: O=C(NCCCNCc1cc(Cl)cc(Cl)c1)Nc1ccccc1F
- ΔTm (Trypanosoma brucei [2]): 7.3 °C

Compound: COc1cc(Cl)cc(CNCCCNC(=O)Nc2ccsc2)c1
- ΔTm (Trypanosoma brucei [2]): 7.9 °C
- IC50 [3]: 19 nM
- Ratio IC50 [4]: 347
- EC50 [5]: 150 nM
- EC50 [6]: 22000 nM
- Papp [7]: 9.7 ×10⁻⁶ cm/s
- Cmax [8]: 1290 nM
- Tmax [9]: 30 min
- half-life [10]: 82 min
- AUC at 6 h [11]: 2.68 µM·h
- AQ [1]: 0.53
- selectivity ratio [12]: 147
- selectivity ratio [13]: 147

Compound: O=C(NCCCNCc1cc(Cl)cc(Cl)c1)Nc1ccc(Cl)cc1
- ΔTm (Trypanosoma brucei [2]): 5.7 °C

Compound: N=C(NCCCNCc1cc(Cl)cc(Cl)c1)Nc1ccccc1
- ΔTm (Trypanosoma brucei [2]): 4.5 °C

Compound: O=C(NCCCNCc1cc(Cl)cc(Cl)c1)Nc1ccccc1
- ΔTm (Trypanosoma brucei [2]): 7.8 °C
- IC50 [3]: 57 nM
- EC50 [5]: 415 nM
- EC50 (HepG2): 20000 nM
- Papp [7]: 35.6 ×10⁻⁶ cm/s
- concentration at 1 h [14]: 1800 nM
- Cmax [8]: 1350 nM
- Tmax [9]: 30 min
- half-life [10]: 65 min
- AUC at 6 h [11]: 2.53 µM·h
- concentration at 1 h [15]: 120 nM
- AQ [1]: 0.21

Compound: O=C(NCCCNCc1cc(Cl)cc(Cl)c1)Nc1cccc(Cl)c1
- ΔTm (Trypanosoma brucei [2]): 5.2 °C

Compound: O=C(NCCCNCc1ccc(Cl)cc1)Nc1ccccc1
- ΔTm (Trypanosoma brucei [2]): 2.5 °C

Compound: C[C@@H]1C[C@@H]([C@H](O)CC2CC(=O)NC(=O)C2)C(=O)[C@@H](C)C1
- inhibition (Trypanosoma brucei [16]): Dose-dependent effect

Compound: O=C(NCCCNCc1ccccc1Cl)Nc1ccccc1
- ΔTm (Trypanosoma brucei [2]): 1.9 °C

Compound: O=C(NCCCNCc1cc(Cl)cc(Cl)c1)Nc1cccc(F)c1
- ΔTm (Trypanosoma brucei [2]): 7.7 °C
- IC50 [3]: 110 nM
- Ratio IC50 [4]: 39
- EC50 [5]: 757 nM
- EC50 (HepG2): 17900 nM

Compound: O=C(NCCCNCc1cc(Cl)cc(Cl)c1)Nc1ccc(O)cc1
- ΔTm (Trypanosoma brucei [2]): 5.8 °C

Compound: Oc1cc(NCCCNCc2cc(Cl)cc(Cl)c2)nc2ccccc12
- Papp [7]: 2.9 ×10⁻⁶ cm/s
- concentration at 1 h [14]: < 3 nM
- AQ [1]: 0.36
- inhibition (Trypanosoma brucei [16]): Dose-dependent effect
- selectivity ratio [12]: 27
- selectivity ratio [13]: 27

Compound: O=C(NCCCNCc1cc(Cl)cc(Cl)c1)Nc1cccnc1
- ΔTm (Trypanosoma brucei [2]): 7.1 °C

Compound: O=C(NCCCNCc1cccc(Cl)c1)Nc1ccccc1
- ΔTm (Trypanosoma brucei [2]): 5.5 °C

Compound: O=C(NCCCNCc1ccccc1)Nc1ccccc1
- ΔTm (Trypanosoma brucei [2]): 1.3 °C

Source: ChEMBL document CHEMBL2157993, “Urea-based inhibitors of Trypanosoma brucei methionyl-tRNA synthetase: selectivity and in vivo characterization” (J Med Chem, 2012)
